High-throughput results as filed in PubChem BioAssay.
Rows were chosen to be rich in hits. Some 1.9% of all compounds tested hit in one or more screens of this group.
XiGFP reactiv: activators of inactive X chromosome reactivation, primary screen, imaging, XiGFP fibroblasts, GFP high-content imaging, set 2; activation, % at 7.58 µM; XiGFP mouse fibroblasts, % GFP-positive cells imaging, 3 d; cells co-treated with 5-aza-dC sensitizer; scaled so ellipticine positive control = 100%; actives 0.055% (n = 360,000);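 active = mean normalized replicate activation at least 10% and every replicate at or above 10%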;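 note: 0% = median of on-plate neutral control wells and 100% = ellipticine 6 µM median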
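System: SV40-immortalized XiGFP fibroblast cells, line 68-5-11 / Incubation: 3-day compound exposure, then 15 min fixation at room temperature / Compound: single concentration per compound, delivered by pin transfer / Buffer or medium: DMEM plus 5-aza-dC sensitizer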
Rpn11 inh: Rpn11 (PSMD14) deubiquitinase inhibitors, primary screen, biochemical, fluorescence polarization, uHTS; inhibition, % at 20 µM; human 26S proteasome, Ub4-pepOG fluorescence polarization; 20S core pre-blocked with epoxomicin; actives 0.59% (n = 360,000); 26S proteasome non-ATPase regulatory subunit 14 (Homo sapiens), O00487;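 active = inhibition at 20 µM, scaled to each plate's controls, above about 33%, limit read from the data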
ABHD5 PLIN5 PPI: ABHD5-PLIN5 interaction inhibitors, primary screen, cell lysate, split luciferase complementation, luminescence. Split G. princeps luciferase complementation, 4 h. Perilipin-5 (Homo sapiens) + 1-acylglycerol-3-phosphate O-acyltransferase ABHD5 (Homo …. AID 602281, 2012. actives 0.78% (n = 360,000). inhibition, % at 4 µM;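 active = inhibition above the mean inhibition across every tested compound plus 3 SD, cut at about 22% in these data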;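 note: 0% = DMSO only wells and the 100% control is not disclosed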
Rin1 Abl inh: inhibitors of Rin1-Abl protein binding, primary screen, biochemical, TR-FRET | Tyrosine-protein kinase ABL1 (Homo sapiens) + Ras and Rab interactor 1 (Homo sapiens), … | inhibition, % at 7.35 µM | actives 0.4% (n = 360,000) | AID 588664, 2011; in the data active = inhibition above about 5%, passing the limit was not always enough
NadD block: inhibitors of S. aureus NadD, primary screen, biochemical, colorimetric, uHTS; AID 602399, 2012; purified NadD enzyme, colorimetric absorbance read-out; actives 0.78% (n = 360,000); inhibition, % at 20 µM; in the data active = inhibition above about 26%
Rin1 Abl conf: Rin1-Abl binding inhibitor retest, confirmation, biochemical, TR-FRET; inhibition, % at 7.35 µM; actives 49% (n = 1,300); purified proteins; shares compounds with Rin1 Abl inh; in the data active = inhibition above about 6.5%
GFP quench-1: GFP fluorescence inhibitors and quenchers, artefact control for Rin1-Abl interaction inhibitor project, biochemical; shares compounds with Rin1 Abl inh; inhibition, % at 6.75 µM; inhibitors/quenchers counterscreen; actives 8.5% (n = 1,300); in the data active = inhibition above about 6.5%;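 note: ABL1-eGFP fusion protein alone without its partner RIN1-SBP; 0% = protein with vehicle and 100% = wells lacking protein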
GFP quench DR: GFP fluorescence inhibitors and quenchers, dose response, artefact control for Rin1-Abl interaction inhibitor project, biochemical | shares compounds with Rin1 Abl inh | GFP fluorescence interference/quenching counterscreen | IC50, µM | 230 tested, under 10 active;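 note: ABL1-eGFP fusion protein alone without its RIN1 binding partner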
GFP quench-2: GFP fluorescence inhibitors and quenchers, late-stage follow-up, artefact control for Rin1-Abl interaction inhibitor project, biochemical, dose response; shares compounds with Rin1 Abl inh; GFP fluorescence quenching counterscreen; IC50, µM; 25 tested, under 10 active
* marks the source's active call; other numbers are inactive results; nt = not tested or not shown. Unless noted, the rule behind the calls is not given here.

SMILES	XiGFP reactiv	Rpn11 inh	ABHD5 PLIN5 PPI	Rin1 Abl inh	NadD block	Rin1 Abl conf	GFP quench-1	others
C#CCOCCOCCOCCNc1nc(N2CCOCC2)nc(N2CCN(C(=O)CCCCCCCCCCNC(=O)[C@H](CO)n3cc(CCCCCN)nn3)CC2)n1	0	-5	4	9.9*	1	9.8*	-1
CC(Sc1nccn1C)C(=O)Nc1ccc(C(N)=O)cc1 (stereo not drawn)	0	-13	12	10*	0	-2	0
CNC[C@H]1Oc2ccc(NC(C)=O)cc2C(=O)N(C)C[C@H]1C	0	nt	nt	nt	nt	nt	nt
O=C(CC(=O)Nc1ccccc1[N+](=O)[O-])Nc1ccccc1[N+](=O)[O-]	0	-6	4	-5	-6	nt	nt
COc1ccc(-c2cc(C(=O)Nc3cc(C)ccc3O)no2)cc1	0	-6	3	2	2	nt	nt
CC(=O)c1ccccc1C(=O)N1CCCC(CCC(=O)N2CCN(c3ccccn3)CC2)C1 (stereo not drawn)	0	-10	-2	7.9*	-3	-1	0
COc1ccccc1CNc1ccc2nnc(CCNC(=O)c3ccccc3)n2n1	nt	5	2	1	-1	nt	nt
O=C(Cc1ccc(NC(=O)C2CCN(C(=O)c3ccccc3)CC2)cc1)Nc1ccc(C(=O)N2CCOCC2)cc1	0	0	-2	36*	4	37*	0	GFP quench DR=>68;GFP quench-2=>68
CC1NC(=O)NC1CCCCCC(=O)Nc1ccc(F)c(Cl)c1 (stereo not drawn)	0	5	-5	86*	-9	97*	0	GFP quench DR=>67
Cc1occc1C(=O)N1CCCC(N2CCN(c3ccccc3F)CC2)C1 (stereo not drawn)	0	6	5	11*	-3	-1	0
CCOC(=O)C1CCCN(Cc2ccccc2OCC)C1 (stereo not drawn)	nt	1	3	9.4*	-3	0	0
COc1cccc(CN2[C@@H](CO)[C@@H](c3ccccc3)C23CN(Cc2ccccc2OC)C3)c1	0	nt	nt	nt	nt	nt	nt
O=C1N[C@H](Cc2ccccc2)COCc2cn(nn2)CC[C@H]1Cc1cccc(Cl)c1	0	nt	nt	nt	nt	nt	nt
COc1ccccc1CNC(=O)C[C@H]1C=C[C@H](NC(C)=O)[C@H](CO)O1	0	nt	nt	nt	nt	nt	nt
CCS(=O)(=O)N1CC(=O)N2[C@H](CO)[C@@H](c3ccc(-c4ccccc4C)cc3)[C@@H]2C1	1	nt	nt	nt	nt	nt	nt
CCOc1ccc(CCNC(=O)c2ccc3c(=O)[nH]c4c(C(=O)NC(C)C)sc(=S)n4c3c2)cc1	0	-3	-2	1	30	nt	nt
CCOc1ccc(N(C(=O)c2snc(C(N)=O)c2N)C(C(=O)NC2CCCC2)c2ccncc2)cc1 (stereo not drawn)	0	3	0	7.6*	-6	3	0
CCC(=O)N[C@H]1C=C[C@H](CC(=O)NCC2CC2)O[C@H]1CO	0	nt	nt	nt	nt	nt	nt
COc1ccc(CCNC(=O)c2c(N)no[n+]2[O-])cc1OC	0	-1	6	6.6*	-1	1	0
CCCCN1C(=O)NC2NC(=O)NC21 (stereo not drawn)	nt	-3	0	97*	8	99*	-2	GFP quench DR=>68
O=C(N/N=C/c1ccc(O)c(O)c1)N/N=C/c1ccc(O)c(O)c1	0	-17	-4	49*	0	63*	12*
COC(=O)c1cccc(CN2C(=O)C(C)Sc3cc(Cl)ccc32)c1 (stereo not drawn)	0	-2	0	2	-9	nt	nt
CN(Cc1cnccn1)C(=O)C1CCC(=O)N(CCc2ccccc2)C1 (stereo not drawn)	0	4	3	25*	-2	29*	1	GFP quench DR=>68
CCOc1ccc(C(c2c(C)[nH][nH]c2=O)c2c(C)[nH][nH]c2=O)cc1OC	nt	-2	-11	4	-3	nt	nt
CN1c2ccc(C#Cc3cccnc3)cc2[C@@H]2[C@@H](CCN2S(=O)(=O)c2cccc(F)c2)[C@@H]1CO	0	nt	nt	nt	nt	nt	nt
SMILES	XiGFP reactiv	Rpn11 inh	ABHD5 PLIN5 PPI	Rin1 Abl inh	NadD block	Rin1 Abl conf	GFP quench-1	others
CC1=C(O)C(=O)C(C2=C(O)C(=O)C(C)=C(O)C2=O)=C(O)C1=O	nt	-2	10	46*	17	37*	28*
CN(CCc1ccccc1)C(=O)c1ccc(NC(=O)Cc2ccc(NC(=O)C3CCN(C(=O)c4ccccc4)CC3)cc2)cc1	0	10	-2	41*	7	42*	1	GFP quench DR=>67;GFP quench-2=>68
Cc1ccc(C(C)NC(=O)C23CC4CC(CC(C4)C2)C3)cc1 (stereo not drawn)	0	-2	9	6.0*	-4	0	-1
Cc1occc1-c1nnc(SCC(=O)NC(C)(C)C)n1CC(C)C	0	0	-2	-1	-8	nt	nt
CCOC(=O)N1CCN(C(=O)Nc2ccc(NC(=O)N3CCN(C(=O)OCC)CC3)cc2)CC1	0	-7	-5	33*	0	38*	-1	GFP quench DR=>68;GFP quench-2=>68
Cn1cnc(S(=O)(=O)N2C[C@@H](O)COC[C@@H]3O[C@H](CC(=O)N4CCN(c5ccccc5)CC4)CC[C@H]32)c1	0	nt	nt	nt	nt	nt	nt
Cc1[nH][nH]c(=O)c1C(c1c(C)[nH][nH]c1=O)c1cn(Cc2ccc(Cl)c(Cl)c2)c2ccccc12	0	13	-7	14*	37*	0	3
COc1cc2c(cc1OC)C(C)N(C(=O)c1ccc(Br)o1)CC2 (stereo not drawn)	0	-11	2	11*	-1	5	2
C/C=C/c1ccc(C2[C@H]3CNC[C@@H]2N3Cc2ccccc2C(F)(F)F)cc1 (stereo partly drawn)	0	nt	nt	nt	nt	nt	nt
CC[C@]12c3[nH]c4ccc(OC)cc4c3CCN1C(=O)C(CC(=O)NCCc1ccccn1)C[C@@H]2C(=O)N1CCN(C(=O)c2ccco2)CC1 (stereo partly drawn)	0	-1	3	16*	4	6	2
Cc1ccc(S(=O)(=O)Nc2ccc3c(c2)C(=O)N([C@H](C)CO)C[C@H](C)[C@@H](CN(C)C(=O)Nc2ccccc2)O3)cc1	0	nt	nt	nt	nt	nt	nt
